Test results published in ChEMBL document CHEMBL4725346, “Syntheses and Evaluation of New Bisacridine Derivatives for Dual Binding of G-Quadruplex and i-Motif in Regulating Oncogene c-myc Expression” (J Med Chem, 2020).
Active and inactive are the calls of the source. No cut-off for these calls is given here.

Columns and labels:
Quadruplex DNA [1] = assay: Stabilization of c-myc promoter G-quadruplex DNA Pu27 (unknown origin) in pH 7.4 Tris-HCl buffer by CD spectroscopy; format: nucleic-acid assay
Method in brief: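 Pu27 at 1 µM in 10 mM Tris-HCl pH 7.4, with or without ligand. Annealed at 95 °C for 5 min, cooled to room temperature, stored at 4 °C overnight. CD spectra taken in a 4 mm cuvette over 230–350 nm, three scans averaged, smoothed and buffer-baseline corrected.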

Quadruplex DNA [2] = assay: Binding affinity to 5'-biotin labeled c-myc promoter G-quadruplex DNA Pu27 (unknown origin) by surface plasmon resonance method; format: nucleic-acid assay
Method in brief: (§1)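 SPR: 5'-biotin DNA diluted to 1 μM and captured (1000 RU) on a sensor chip, with a blank cell as reference. Running buffers: Py33 in 20 mM MES pH 5.8, 100 mM KCl, 0.05% Tween-20; Pu27 and duplex in 50 mM Tris-HCl pH 7.4, 100 mM KCl. Six ligand concentrations serially diluted from DMSO stock. Association 260 s, dissociation 300 s at 25 °C; NaOH regeneration; blank sensorgrams subtracted.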

[3] = Stabilization of 5'-FAM/3'-TAMRA labeled hairpin DNA F10T (unknown origin) assessed as change in melting temperature at 1 uM by FRET assay (reference value: 59.1 degreeC)
HeLa = assay: Antiproliferative activity against human Hela cells after 48 hrs by MTT assay; format: functional, cell-based
Method in brief: (§2)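 Cells seeded at 5.0×10^3 per well, pre-incubated 12 h at 37 °C, 5% CO2, then exposed to compounds for 48 h; DMSO-only control. MTT (2.5 mg/mL) added for 4 h, formazan dissolved in DMSO, absorbance at 570 nm. Each dose tested in triplicate; IC50 from percentage survival relative to negative control.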

A549 = assay: Antiproliferative activity against human A549 cells after 48 hrs by MTT assay; format: functional, cell-based; settings: A549, 48 h; method in brief: as §2
A-375 = assay: Antiproliferative activity against human A-375 cells after 48 hrs by MTT assay; format: functional, cell-based; settings: A-375, 48 h; method in brief: as §2
Quadruplex DNA [4] = assay: Stabilization of 5'-FAM/3'-TAMRA labeled c-myc promoter G-quadruplex DNA FPu22T (unknown origin) assessed as change in melting temperature at 1 uM by FRET assay (reference value: 66.5 degreeC); format: nucleic-acid assay
Method in brief: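 FRET melting of dual FAM/TAMRA-labelled FPu22T annealed in 10 mM Tris-HCl pH 7.4 with KCl. Final 0.2 µM DNA with or without ligand. Excitation 470 nm, emission 530 nm, read every 1 °C over 37–99 °C on a real-time PCR cycler. ΔTm = Tm(DNA+ligand) − Tm(DNA).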

[5] = Stabilization of 5'-FAM/3'-TAMRA labeled c-myc promoter i-motif DNA FPy33T (unknown origin) assessed as change in melting temperature at 1 uM by FRET assay (reference value: 53.2 degreeC)
Method in brief: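 FRET melting of dual FAM/TAMRA-labelled FPy33T annealed in 1× BPES (30 mM potassium phosphate, 1 mM EDTA, 100 mM KCl), pH 5.5. Final 0.2 µM DNA with or without ligand. Excitation 470 nm, emission 530 nm, read every 1 °C over 37–99 °C. ΔTm taken against DNA alone.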

HCT-116 = assay: Antiproliferative activity against human HCT-116 cells after 48 hrs by MTT assay; format: functional, cell-based; settings: HCT-116, 48 h; method in brief: as §2
Huh-7 = assay: Antiproliferative activity against human Huh-7 cells after 48 hrs by MTT assay; format: functional, cell-based; settings: Huh-7, 48 h; method in brief: as §2
SiHa = assay: Antiproliferative activity against human SiHa cells after 48 hrs by MTT assay; format: functional, cell-based; method in brief: as §2
dsDNA = assay: Binding affinity to 5'-biotin labeled duplex DNA (unknown origin) by surface plasmon resonance method; format: nucleic-acid assay; method in brief: as §1
U2OS = assay: Antiproliferative activity against human U2OS cells after 48 hrs by MTT assay; format: functional, cell-based; method in brief: as §2
[6] = Binding affinity to 5'-biotin labeled c-myc promoter i-motif DNA Py33 (unknown origin) by surface plasmon resonance method; method in brief: as §1
ssDNA = assay: Binding affinity to 5'-biotin labeled single-stranded DNA Py33 (unknown origin) by surface plasmon resonance method; format: nucleic-acid assay

Compound	Activity (Quadruplex DNA [1])	Kd (Quadruplex DNA [2]) [nM]	ΔTm [3] [°C]	IC50 (HeLa) [nM]	IC50 (A549) [nM]	IC50 (A-375) [nM]	ΔTm (Quadruplex DNA [4]) [°C]	ΔTm [5] [°C]	IC50 (HCT-116) [nM]	IC50 (Huh-7) [nM]	IC50 (SiHa) [nM]	Kd (dsDNA) [nM]	IC50 (U2OS) [nM]	Kd [6] [nM]	Kd (ssDNA) [nM]
c1ccc2c(NCCOCCOCCNc3c4ccccc4nc4ccccc34)c3ccccc3nc2c1	Active	9300	3.4	240	1140	220	10.6	0.1	510	870	2260	5800	330	16000	–
c1ccc2c(NCCCCCCCNc3c4ccccc4nc4ccccc34)c3ccccc3nc2c1	–	11600	9.3	–	–	–	8.8	0.6	–	–	–	7400	–	–	14700
Cc1ccc2nc3ccccc3c(NCCCCCCNc3c4ccccc4nc4ccc(C)cc34)c2c1	–	14300	1.7	–	–	–	10	1.2	–	–	–	–	–	25100	–
Cc1ccc2nc3ccc(C)cc3c(NCCCCCNc3c4cc(C)ccc4nc4ccc(C)cc34)c2c1	–	7300	2.7	660	720	510	11	1	950	2810	1660	33600	1330	–	23700
Cc1ccc2nc3ccccc3c(NCCCCCNc3c4ccccc4nc4ccc(C)cc34)c2c1	–	16300	1.9	1650	830	1830	11.4	0.2	1680	3670	2520	–	1420	14500	26100
Cc1ccc2nc3ccccc3c(NCCCN(C)CCCNc3c4ccccc4nc4ccc(C)cc34)c2c1	–	6900	6.2	370	1160	230	12.1	6.4	1950	190	490	16400	2040	10700	8910
Cc1ccc2nc3ccccc3c(NCCCCCCCNc3c4ccccc4nc4ccc(C)cc34)c2c1	–	10300	3.6	–	–	–	15.3	3.4	–	–	–	24800	–	–	–
Cc1ccc2nc3ccc(C)cc3c(NCCCCCCCNc3c4cc(C)ccc4nc4ccc(C)cc34)c2c1	–	6100	1.8	–	–	–	15.7	1.4	–	–	–	10700	–	–	8800
Cc1ccc2nc3ccc(C)cc3c(NCCCN(C)CCCNc3c4cc(C)ccc4nc4ccc(C)cc34)c2c1	–	5500	3.8	850	520	130	15.6	4.5	2470	270	370	22200	440	10500	13900
COC(=O)c1ccc2nc3ccc(C)cc3c(NCCCNCCNCCCNc3c4cc(C)ccc4nc4ccc(C(=O)OC)cc34)c2c1	–	2900	4.8	–	–	–	8.6	2	–	–	–	11800	–	3800	–
Cc1ccc2nc3ccccc3c(NCCCCNc3c4ccccc4nc4ccc(C)cc34)c2c1	–	1600	2	1360	320	920	13.9	0.4	910	3290	2440	–	790	–	–
c1ccc2c(NCCCNc3c4ccccc4nc4ccccc34)c3ccccc3nc2c1	–	4300	2.2	2620	1730	2050	14	1.3	3510	5560	3060	10100	1600	–	13700
CN(CCCNc1c2ccccc2nc2ccccc12)CCCNc1c2ccccc2nc2ccccc12	–	18300	10.8	340	350	120	7.7	7.3	190	800	2510	8100	130	9100	–
Cc1ccc2nc3ccc(C)cc3c(NCCCNc3c4cc(C)ccc4nc4ccc(C)cc34)c2c1	–	9200	0.7	1360	1710	2480	14.1	2.4	6250	6200	3820	35400	2940	–	–
Cc1ccc2nc3ccc(C)cc3c(NCCCCNc3c4cc(C)ccc4nc4ccc(C)cc34)c2c1	–	2900	0.8	1470	470	1920	10.4	9.1	2060	2680	3700	–	550	16000	6800
Cc1ccc2nc3ccc(C)cc3c(NCCCCCCNc3c4cc(C)ccc4nc4ccc(C)cc34)c2c1	–	1100	2.7	–	–	–	16.8	10.1	–	–	–	–	–	12400	4700
